Screening results from PubChem.
An excerpt weighted towards active compounds, which were near 3.8% of everything screened.
RGS4 act = potentiators or activators of RGS4; HEK293 M3R/inducible RGS4, carbachol calcium flux Fluo4; active compounds read low; B-score at 10 µM; 0.92% of 310,000 active;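 active means B-score of the integrated calcium signal more than 4 SD below the library mean, with starting fluorescence not abnormally high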;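 further: negative B-score means reduced calcium response which marks RGS4 activation or potentiation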
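Material: Inducible-RGS4 HEK293 cells carrying M3 receptor; also added: carbachol at ECmax as muscarinic agonist stimulus; incubation: compound preincubation 20 min at room temperature before agonist; signal: Fluo4-AM (2 µM) calcium-flux fluorescence, kinetic read; measure: integrated calcium ratio converted to B score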
MrgX1 ag = agonists of human MrgX1 receptor. Q96LB2. MrgX1-HEK293 cells, Fluo-4 calcium fluorescence, agonist mode; active compounds read high. B-score at 10 µM. 0.44% of 310,000 active. AID 588627;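 active means calcium response B-score plate-corrected fluorescence ratio at least 3 library SD, with starting fluorescence B-score inside 5 SD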
Target sequence (Q96LB2 whole entry, looked up): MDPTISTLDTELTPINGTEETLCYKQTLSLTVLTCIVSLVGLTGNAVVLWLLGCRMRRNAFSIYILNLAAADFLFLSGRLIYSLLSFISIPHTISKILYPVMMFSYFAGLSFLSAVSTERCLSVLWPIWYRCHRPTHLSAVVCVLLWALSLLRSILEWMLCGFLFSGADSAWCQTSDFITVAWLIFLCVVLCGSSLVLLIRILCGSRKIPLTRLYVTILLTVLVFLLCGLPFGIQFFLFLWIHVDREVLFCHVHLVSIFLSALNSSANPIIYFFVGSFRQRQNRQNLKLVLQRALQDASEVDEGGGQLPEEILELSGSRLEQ
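Test system: Stable human MrgX1 HEK293 cell line | Schedule: Overnight plating before 1 h dye loading | Read-out basis: Baseline-normalised fluorescence change ratio, B-scored | Detection: Kinetic calcium dye fluorescence, Fluo-4 NW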
RGS4 inh = inhibitors of human RGS4. P49798. HEK293 M3R/RGS4 inducible, Fluo-4 calcium flux; active compounds read high; triggered by carbachol at its EC20. AID 463165. 0.45% of 310,000 active. B-score at 10 µM;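 active means B-score, a plate-corrected calcium signal, over three deviations above library mean, with baseline fluorescence within five deviations of library mean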;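 further: RGS4 expression induced by doxycycline in cells with stable M3 receptor; B-score is computed from the integrated fluorescence ratio over baseline after carbachol; higher B-score means a larger calcium signal and so more RGS4 inhibition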
Target sequence (P49798 whole entry, looked up): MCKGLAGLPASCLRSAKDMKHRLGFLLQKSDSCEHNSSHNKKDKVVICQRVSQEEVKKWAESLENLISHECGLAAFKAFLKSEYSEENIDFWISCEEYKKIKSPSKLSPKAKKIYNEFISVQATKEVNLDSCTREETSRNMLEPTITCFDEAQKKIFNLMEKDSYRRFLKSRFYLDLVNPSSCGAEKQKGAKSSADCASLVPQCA
MrgX1 PAM = human MrgX1 positive allosteric modulation, primary screen. Q96LB2. MrgX1-HEK293, Fluo-4 calcium flux, FDSS; active compounds read high. B-score at 10 µM. 0.63% of 310,000 active. AID 588675;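 active means plate-corrected calcium response at least 3 library SD above typical, normal starting fluorescence, not activating the receptor alone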;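 further: compound read alongside a low EC10 to EC30 dose of BAM8-22 agonist; peak minus trough fluorescence over baseline measured at the second addition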
MrgX1 antagonist = antagonists of human MrgX1 receptor | Q96LB2 | B-score at 10 µM | MRGX1-HEK293 calcium flux, Fluo-4, BAM8-22 antagonism; active compounds read low | AID 588676 | 1.3% of 310,000 active;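 active means calcium-response B-score plate-corrected more than 3 library SD below zero, starting fluorescence within 5 deviations, no agonist response on first addition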;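 further: peak minus trough fluorescence over baseline after final BAM8-22 challenge near maximal dose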
Hep lipid drop = modulators of hepatic lipid droplet formation. inhibition, % at 6.5 µM. 0.4% of 240,000 active. AML12 mouse hepatocytes, oleate lipid droplets, BODIPY imaging. AID 1656;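 active means lipid droplet intensity inhibited by at least 50%, with more than 500 cells counted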
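Assay system: AML12 mouse liver cells | Compound dosing: One dose, 6.5 µM compound | Read-out basis: Droplet intensity reduction, % inhibition | Measured by: Fluorescence imaging, 20x objective, two fields per well | Schedule: Overnight treatment with compound plus oleate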
MrgX1 ag confirm = human MrgX1 agonism, re-confirmation screen. AID 602412. MrgX1-HEK293, Fluo-4 calcium fluorescence, FDSS. shares compounds with MrgX1 ag. activation, % at 10 µM. 78% of 600 active;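 active means calcium signal rise, corrected for plate position, at least 3 library SD high, with starting brightness within 5 such deviations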
HEK293 Ca flux = counter-screen for MrgX1 antagonists: effect in parental HEK293 cells. fluorescence ratio F(max-min)/F0 at 10 µM. AID 624111. shares compounds with MrgX1 antagonist. 2% of 4,000 active. Fluo-4 calcium fluorescence, FDSS;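 active means duplicate-averaged calcium fluorescence ratio at least three times the standard deviation of buffer wells, a nonspecific response in parental cells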
HEK293 Ca counter = activity in parental HEK293 cells without MrgX1 | shares compounds with MrgX1 antagonist | parental HEK293 calcium flux, Fluo-4 fluorescence ratio; active compounds read high | fluorescence ratio F(max-min)/F0 at 10 µM | 0.4% of 4,000 active;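 active means calcium fluorescence ratio, averaged over duplicates, at least 3 SD of the buffer-well ratio, meaning a nonspecific response in receptor-free cells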;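 further: untransfected parental HEK293 lacking MrgX1 used as counterscreen for MrgX1 allosteric activators; fluorescence change taken during the second addition on a kinetic imager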
HEK293 Ca cntr2 = MrgX1 activator counter-screen hit in parental HEK293 cells; shares compounds with MrgX1 antagonist; Fluo-4 calcium fluorescence (FDSS); active compounds read high; fluorescence ratio F(max-min)/F0 at 10 µM; 8.7% of 4,000 active; AID 624115;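 active means calcium fluorescence ratio at least three times the spread of buffer wells, meaning a non-specific response in parental cells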
* = called active by the depositor; i = inactive; . = no result shown.

SMILES | RGS4 act | MrgX1 ag | RGS4 inh | MrgX1 PAM | MrgX1 antagonist | Hep lipid drop | MrgX1 ag confirm | HEK293 Ca flux | HEK293 Ca counter | HEK293 Ca cntr2
COCCCn1c(N)c(-c2nc3ccccc3n2C)c2nc3ccccc3nc21 | i | 60* | i | i | i | 5 | 249%* | i | i | 87*
CN1c2ccccc2C(O)=C(C(=O)Nc2ccccc2)S1(=O)=O | i | 41* | i | i | i | . | i | i | i | i
CC(C)N1CCc2c(sc(NC(=O)c3ccc(C(=O)c4ccccc4)cc3)c2C(N)=O)C1 | i | 36* | i | i | i | -38 | i | i | i | i
CCc1ccccc1NC(=O)CSc1nc2ccccc2nc1N1CCOCC1 | i | i | i | i | i | -1 | . | . | . | .
O=C(CN1CCN(c2ncc(C(F)(F)F)cc2Cl)CC1)N1CCN(c2ncc(C(F)(F)F)cc2Cl)CC1 | i | i | i | i | i | 18 | . | . | . | .
COC(=O)c1ccc(Cl)cc1N(Cc1c(F)cccc1Cl)S(C)(=O)=O | i | 71* | i | i | i | -36 | 290%* | i | i | 61*
Cc1ccc(CC(=O)Nc2ccccc2N2CCOCC2)cc1C | . | 35* | . | i | i | 3 | 94%* | i | i | i
Cc1cc(OC(=O)c2ccccc2)n(CCC#N)n1 | i | 38* | i | i | i | . | 195%* | i | i | i
COc1ccc(N2C(=O)CC(Sc3n[nH]c(-c4ccccc4)n3)C2=O)cc1 (stereo not drawn) | i | i | i | i | i | -2 | . | . | . | .
CC1=CC(=O)C=C(C)C1=NOS(=O)(=O)c1ccccc1 | i | . | i | . | . | -108 | . | . | . | .
COc1ccc2c(c1)nc(N)n2Cc1ccccc1 | i | 49* | i | i | i | . | 233%* | i | i | i
CCOc1ccc(Br)cc1S(=O)(=O)Nc1ncn[nH]1 | i | 32* | i | i | i | 14 | i | i | i | i
C=CCN1C(=O)C(CC(=O)O)SC1=Nc1ccc(C)cc1 (stereo not drawn) | i | i | i | i | i | 2 | . | . | . | .
C=CCOC(=O)C1=C(C)OC(N)=C(C#N)C1c1ccccc1F (stereo not drawn) | i | 27* | i | i | i | 3 | 173%* | i | i | i
CCC(=O)Nc1cc2c3c(c1)CCC(=O)N3CCC2 | i | i | i | i | i | -4 | . | . | . | .
CCc1nc(N)nc(N)c1-c1ccc(Cl)cc1 | i | 28* | i | i | i | . | i | i | i | i
O=C(c1ccc(F)cc1)N1CCC(C(=O)N2CCN(S(=O)(=O)c3cccc(Cl)c3)CC2)CC1 | i | i | i | i | i | . | . | . | . | .
COc1cc(/C=C2\SC(=S)N(NS(=O)(=O)c3ccc(C)cc3)C2=O)ccc1O | -7.7* | 116* | i | i | i | -10 | 555%* | 0.38* | i | 149*
CC(C)c1[nH]nc2c1C(c1ccco1)C(C#N)=C(N)O2 (stereo not drawn) | i | 27* | i | i | i | 1 | i | i | i | i
Cc1cc(C)cc(N2CC(C(=O)OCC(=O)Nc3cc(C)on3)CC2=O)c1 (stereo not drawn) | i | i | i | i | i | -13 | . | . | . | .
CCN1CC=C2C(C1)C(c1ccc(Cl)s1)C(C#N)=C(N)C2(C#N)C#N (stereo not drawn) | i | i | i | i | i | . | . | . | . | .
